Measured values published in ChEMBL document CHEMBL1131008, “Substituted halogenated arylsulfonamides: a new class of sigma receptor binding tumor imaging agents” (J Med Chem, 1998).

Biological target: Sigma 2 receptor
Test: Inhibition of [3H]-DTG binding to sigma-2 receptor of rat liver membranes with 1 uM dextrallorphan
Format: cell membranes, Membrane
How it was run: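 Rat liver membranes (150-200 µg protein) incubated with 5 nM [3H]DTG plus 1 µM dextrallorphan to mask sigma-1 sites, in 50 mM Tris-HCl pH 8.0, 120 min at 25 °C. […] Filtration assay. IC50 from curve fitting, converted to Ki via Cheng-Prusoff. Two or three experiments, each in duplicate.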

SMILES | Ki [nM]
O=S(=O)(NCCN1CCCCCC1)c1ccc(I)cc1 | 189
CCN(CC)CCNS(=O)(=O)c1ccc(Br)cc1 | 2830
CCN(CC)CCNS(=O)(=O)c1ccc(I)cc1 | 2390
O=S(=O)(NCCN1CCCC1)c1ccc(Br)cc1 | 1490
O=S(=O)(NCCN1CCCCCC1)c1ccc(Br)cc1 | 198
CN(CCN1CCCCCC1)S(=O)(=O)c1ccc(I)cc1 | 23.5
COc1ccc(S(=O)(=O)NCCN2CCCCC2)cc1I | 449
O=S(=O)(NCCN1CCCC1)c1ccc(I)cc1 | 1000
O=S(=O)(NCCN1CCCCC1)c1ccc(Br)cc1 | 459
COc1ccc(S(=O)(=O)N(C)CCN2CCCCCC2)cc1I | 337
CN(CCN1CCCCCC1)S(=O)(=O)c1ccc(Br)cc1 | 44.4
O=S(=O)(NCCN1CCCCC1)c1ccc(I)cc1 | 206
